The list is not random: actives were taken first. Their share in the collection is about 2%.
HIF activator – HIF pathway transcriptional activation | 300,000 tested, 0.32% active | U2OS HRE-luciferase reporter, luminescence; normalized: DMSO 0%, desferrioxamine 100% | activation, % at 7.5 µM (by protocol);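 active means mean activation of at least 10% of the iron chelator positive control signal, with at least half of replicates also reaching 10%; inconclusive means mean and replicate majority disagree about reaching 10%; inactive means mean and most replicates under 10%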
ARNT TACC3 PPI – disrupts binding between human ARNT and TACC3; inhibition, % at 9.99 µM; 390,000 tested, 0.66% active; Q9Y6A5; AlphaScreen His-ARNT PAS-B/GST-TACC3 binding, luminescence; TACC3 fragment carries E629A point mutation; AID 623870;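 active means mean inhibition of replicates at least 50% and at least half of replicates each reaching 50%; inconclusive means half or more replicates reach 50% but mean below 50%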
AI-2 QS mod – Vibrio harveyi AI-2 quorum sensing modulation; Vibrio harveyi JMH597 AI-2 luminescence/OD600 ratio, 9 h; stronger effect = lower value; strain lacks LuxN and CqsS sensors; 0 = neutral-control median; activity change, % at 7.5 µM; 300,000 tested, 0.4% active; AID 2094; in the data active means activity change below about -75%, passing the limit was not always enough; inconclusive means no clear call, values can overlap the other calls;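 further: luminescence divided by OD600 gain over 9 h not by final OD600 alone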
T cruzi repl – T. cruzi replication inhibition | T. cruzi beta-gal in NIH3T3, luminescence, 90 h | inhibition, % (no concentration beside the values) | 300,000 tested, 1.4% active;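 active means mean inhibition across valid replicates above about 55%, limit read from the data; inconclusive means mean below that limit but half or more replicates reach it; inactive means mean below it, under half of replicates reach it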;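 further: signal also drops with host cell toxicity which is not excluded here; higher percent means less beta-gal luminescence so fewer parasites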
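System: Mouse NIH/3T3 fibroblasts infected with β-gal-expressing T. cruzi Tulahuen C4 | Quantity: NIH/3T3 cells, 5,000 per well | Reagent: 5000 reporter trypomastigotes per well | Dosing: Compound pinned at 50 nL/well, DMSO | Schedule: 3 h host attachment, then at least 90 h co-culture | Detection: GalScreen luminescence, 60 min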
Each line names hits and unclear results; the compound was inactive in the other large screens.

CCC(=O)Nc1ccc2c(c1)OC[C@H](C)N(Cc1cccc(F)c1)C[C@H](C)[C@@H](OC)CN(C)C2=O	none (no result: HIF activator, AI-2 QS mod, T cruzi repl)
COc1ccc(C2CC(c3ccc4ccccc4c3)=NN2C(=O)CNC2CCCCC2)cc1 (centres undefined)	T cruzi repl 80
O=C(COc1ccc2c3c(c(=O)oc2c1)CCC3)NCC(O)c1ccccc1 (centres undefined)	none
CC1CN(CCOc2cccc(Oc3ccccc3)c2)CC(C)O1 (centres undefined)	none
Cc1ccsc1/C=N/Nc1nc(=O)[nH]nc1C	ARNT TACC3 PPI 64
CC(C)c1cccc(OCCCCN(C)C)c1	T cruzi repl 65
CC(Cl)C(=O)N1c2ccccc2CCc2ccccc21 (centres undefined)	none
COc1cc(OC)cc(C(=O)NNc2nc3cc4c(cc3s2)OCO4)c1	none
Cc1ccc(Sc2cc(C(=O)NCCCN(C)C)c3ccccc3n2)cc1	T cruzi repl 56
O=C(NNC(=O)C(O)(c1ccccc1)c1ccccc1)C1CC1	HIF activator 31
S=C(Nc1ccc2cn[nH]c2c1)Nc1ccc(Cl)cc1Cl	none
CCCCCc1ccc(OCCC[n+]2ccccc2)c(CCCCC)c1	T cruzi repl 75
CC(C)c1cc(-c2cc(C(=O)NCc3ccccc3)on2)nc(NC2CCCC2)n1	HIF activator 18, T cruzi repl inconclusive
CCCCCCC1CC(C)(C(=O)CNc2nncs2)OC1=O (centres undefined)	AI-2 QS mod -76, T cruzi repl 62
Cc1cc(N/N=C/c2ccccc2Cl)nc(NCc2ccccc2)n1	none
CCc1cc(C(=O)Nc2nc(-c3ccccn3)cs2)sc1C	ARNT TACC3 PPI 65.3 (no result: HIF activator, AI-2 QS mod, T cruzi repl)
O=C(C1CC1)N1CCCCN2[C@H](C1)[C@@H](c1ccc(C#CC3CC3)cc1)[C@@H]2CO	none (no result: HIF activator, AI-2 QS mod, T cruzi repl)
COc1ccc(N=C2S/C(=C\c3ccc(Cl)c([N+](=O)[O-])c3)C(=O)N2CCN(C)C)cc1	T cruzi repl 65
O=C(COc1cccc(C(F)(F)F)c1)Nc1ccc(S(=O)(=O)N2CCCCC2)cc1	none
CN(C)C(=O)c1cccc(-c2ccc([C@@H]3[C@@H](CO)N4CCCCN(CCC(F)(F)F)C[C@H]34)cc2)c1	none (no result: HIF activator, AI-2 QS mod, T cruzi repl)
C[C@@H]1CCCCO[C@H](CN(C)C(=O)C2CCCCC2)[C@@H](C)CN([C@@H](C)CO)C(=O)c2cc(NS(=O)(=O)c3ccc(F)cc3)ccc2O1	none (no result: HIF activator, AI-2 QS mod, T cruzi repl)
C[C@H](NC(=O)C[C@@H]1C[C@H]2c3cc(NC(=O)NC4CCCCC4)ccc3O[C@H]2[C@H](CO)O1)c1ccccc1	none (no result: HIF activator, AI-2 QS mod, T cruzi repl)
O=C(COc1cccc2cccnc12)N/N=C/c1ccccc1O	none
Cc1ccc(C)c(NC(=S)NC(NC(=O)/C=C/c2ccccc2)C(Cl)(Cl)Cl)c1 (centres undefined)	none
O=C(NCCCN1CCOCC1)c1ccc(Sc2ccc(F)cc2)c([N+](=O)[O-])c1	T cruzi repl 61
Cc1ccc(Sc2cc(C(=O)NCCN(C)C)c3ccccc3n2)cc1	none
COc1ccc(CCNC(=O)c2cc(-c3ccco3)on2)cc1OC	HIF activator 17
Cc1noc(C)c1NC(=O)N(C)C[C@H]1OCCCC[C@@H](C)Oc2ccc(NS(C)(=O)=O)cc2C(=O)N([C@H](C)CO)C[C@H]1C	none (no result: HIF activator, AI-2 QS mod, T cruzi repl)
C[C@H]1CN([C@@H](C)CO)C(=O)c2c(c3ccccc3n2C)-c2ccccc2CO[C@@H]1CN(C)S(=O)(=O)c1cccs1	none (no result: HIF activator, AI-2 QS mod, T cruzi repl)
O=C(N/N=C/c1cc([N+](=O)[O-])ccc1O)C1CC1	ARNT TACC3 PPI 54
CCCc1[nH]nc2c1C(c1ccoc1)C(C#N)=C(N)O2 (centres undefined)	HIF activator 198
C#CCOCCOCCOCCNc1nc(N2CCN(C(=O)[C@H](CCCCN)n3cc([C@@H](N)C(C)CC)nn3)CC2)nc(N2CCN(C(=O)[C@H](Cc3ccc(O)cc3)n3cc([C@@H](N)CC(C)C)nn3)CC2)n1 (some centres undefined)	ARNT TACC3 PPI 30
Cc1ccc(NC(=S)N2CCN(CCN3C(=O)c4cccc5cccc(c45)C3=O)CC2)cc1	T cruzi repl 74
N#C/C(=C/c1ccc(N2CCCCCC2)o1)c1ccc(F)cc1	T cruzi repl 58 (no result: ARNT TACC3 PPI)
C[C@H]1CN([C@@H](C)CO)C(=O)c2cc(C3=CCCCC3)cnc2O[C@@H]1CN(C)C(=O)CN1CCOCC1	none (no result: HIF activator, AI-2 QS mod, T cruzi repl)
Cn1cc(/C=N/NC(=O)c2ccccc2O)c2ccccc21	none
COc1ccc(NC(=O)CSc2c(C)nn(-c3nnc(C)c(=O)[nH]3)c2C)cc1	ARNT TACC3 PPI 60
O=C(c1ccco1)N1CCN(C(=O)c2cc(-c3ccncc3)nc3ccc(Br)cc23)CC1	T cruzi repl 56.4
Cc1cc(=O)[nH]c(N/N=C/c2c(O)n(-c3ccccc3)c(=O)c3ccccc23)n1	ARNT TACC3 PPI 72
CCOCCCN(C)C1CCN(C(=O)c2oc3ccccc3c2NC(=O)c2ccc([N+](=O)[O-])cc2)CC1	none
COCC(=O)Nc1ccc2c(c1)C(=O)N(C)[C@@H]1CC[C@@H](CC(=O)Nc3ccccc3)O[C@H]1CO2	none (no result: HIF activator, AI-2 QS mod, T cruzi repl)
CC(C)C#Cc1ccc2c(c1)O[C@H](CN(C)C(=O)c1cccnc1)[C@H](C)CN([C@@H](C)CO)S2(=O)=O	none (no result: HIF activator, AI-2 QS mod, T cruzi repl)
CCC(CC)NC(=O)Nc1cccc(C)c1C	none (no result: ARNT TACC3 PPI)
Cc1ccc(Nc2cc(C)nc(NCc3ccccc3)n2)cc1	AI-2 QS mod -92, T cruzi repl 61
CN(C)CCNC(=O)c1cc(Sc2ccc(F)cc2)nc2ccccc12	T cruzi repl 65 (no result: ARNT TACC3 PPI)
CC(C)(C)c1cc(NCCCn2ccnc2)n2ncc(-c3ccc(Cl)cc3)c2n1	T cruzi repl 58
Cc1ccc2cc(C(c3nnnn3C3CCCC3)N(Cc3ccco3)Cc3cccs3)c(=O)[nH]c2c1 (centres undefined)	T cruzi repl 63
O=C(Nc1nc(NC(=O)c2ccco2)n(-c2ccccc2)n1)c1ccccc1	HIF activator 12.0, ARNT TACC3 PPI 56.1
COc1cccc(C(=O)NC2CCN(C(=O)N3c4ccccc4Sc4ccccc43)CC2)c1	T cruzi repl 70
O=C(NC(NC(=S)Nc1c(Cl)cc(Cl)cc1Cl)C(Cl)(Cl)Cl)OCc1ccccc1 (centres undefined)	T cruzi repl 74
COc1ccccc1OCC(=O)NNC(=O)C1CCN(c2ncnc3sc(C)c(C)c23)CC1	none (no result: HIF activator, AI-2 QS mod, T cruzi repl)

Compound activity as filed in PubChem.
